KCNQ1 pot = potentiators or activators of KCNQ1 channel, primary screen, cell-based, thallium flux, high-throughput. hit rate 0.35% among 310,000. AID 2648, 2010. Potassium voltage-gated channel subfamily KQT member 1 (Homo sapiens), P51787. CHO-K1 KCNQ1, thallium flux FluxOR fluorescence; hits give high values. B-score at 10 µM;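 active = fluorescence ratio B-score, a plate-corrected score, at least three library SD, with initial intensity B-score within 5 SD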
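Assay system: stable KCNQ1 CHO-K1 line; medium: assay buffer, equal DMSO in all wells; timing: 90 min dye loading and 20 min compound exposure, both at room temperature; technique: kinetic FluxOR thallium fluorescence, 10-s 1-Hz baseline, 110-s post-stimulus read; read-out basis: B score of baseline-normalized fluorescence ratio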
KCNQ1 block = inhibitors of human KCNQ1 channel, primary screen, cell-based, thallium flux, high-throughput. Potassium voltage-gated channel subfamily KQT member 1 (Homo sapiens), P51787. hit rate 1.3% among 310,000. CHO-K1 KCNQ1, FluxOR thallium flux fluorescence; hits give high values. B-score at 10 µM;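 active = compounds whose thallium flux B-score, printed positive for inhibition, exceeds three library SD while starting fluorescence stays within three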;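 note: channel opened by potassium depolarization with thallium stimulus after 20 min compound exposure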
hERG rescue = hERG rescue from dofetilide block, primary screen, cell-based, CHO-hERG, FluxOR thallium flux, dofetilide IC70; dofetilide IC70 present; activation (rescue from dofetilide block), less the hit threshold, % at 10 µM; hit rate 0.51% among 310,000;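 active = activation above the mean of controls blocked by dofetilide plus 5 SD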;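 note: thallium influx through hERG after potassium depolarization seen as dye fluorescence rise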
KCNK9 inh = KCNK9 potassium channel inhibitors, primary screen, HEK293 cells, thallium flux; Potassium channel subfamily K member 9 (Homo sapiens), Q9NPC2; FluxOR thallium flux fluorescence; hits give low values; B-score at 10 µM; hit rate 1.2% among 310,000; AID 488922, 2010;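 active = ratio B-score over 3 SD below the library mean, with starting fluorescence within 5 SD of its mean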;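 note: negative B-score means less thallium flux so channel inhibition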
KCNK3 block = human KCNK3 channel inhibitors, primary screen, CHO cells, FluxOR thallium flux, B-score | Potassium channel subfamily K member 3 (Homo sapiens), O14649 | FluxOR fluorescence; hits give low values | B-score at 10 µM | hit rate 0.84% among 340,000;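 active = B-score under library mean minus 4 SD, starting fluorescence ratio at most library mean plus 5 SD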;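 note: more negative B-score means stronger inhibition of thallium flux through KCNK3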
Target sequence (O14649 whole entry, looked up): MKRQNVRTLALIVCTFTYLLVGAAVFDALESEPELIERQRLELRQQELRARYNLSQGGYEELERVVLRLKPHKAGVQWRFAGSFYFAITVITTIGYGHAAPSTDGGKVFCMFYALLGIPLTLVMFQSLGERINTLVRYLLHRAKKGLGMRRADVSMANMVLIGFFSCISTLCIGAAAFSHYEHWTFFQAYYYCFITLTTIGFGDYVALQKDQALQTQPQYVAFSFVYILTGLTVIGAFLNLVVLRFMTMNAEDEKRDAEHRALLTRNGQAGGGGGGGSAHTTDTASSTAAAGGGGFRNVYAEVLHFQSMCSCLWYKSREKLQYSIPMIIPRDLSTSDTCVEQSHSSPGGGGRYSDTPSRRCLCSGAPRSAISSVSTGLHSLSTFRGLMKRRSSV
* = called active by the depositor; i = inactive; . = no result given. Only some compounds are listed: those with a hit (about 3.1% of all), similar ones and a draw of the others.

SMILES	KCNQ1 pot	KCNQ1 block	hERG rescue	KCNK9 inh	KCNK3 block
O=S(=O)(Nc1nc(-c2ccccc2)cs1)c1cc(Cl)ccc1Cl	i	6*	-6	i	i
CC[n+]1c(C=C2C=C(C)OC(C)=C2)sc2ccccc21	i	10*	-31	i	i
CSc1nc2ccccc2n1CC(=O)Nc1cc(C(F)(F)F)ccc1N1CCOCC1	i	i	-9	-7.8*	i
COc1ccc(Nc2nc(-c3cccs3)nc3ccccc23)cc1S(=O)(=O)N1CCOCC1	i	i	-27	i	-11*
CCCCC/C=N\NC(=O)Cc1ccc([N+](=O)[O-])cc1	7*	i	-3	i	i
Cc1ccc(C(=O)C[n+]2cc(-c3ccc(C)cc3)n3c2CCCCC3)cc1	i	14*	-24	i	i
Nc1nc(CCl)nc(Nc2ccc3ccccc3c2)n1	13*	i	-10	i	i
CC12CCC(C/C1=N\N=C1\NC(=O)/C(=C\c3ccc(Cl)cc3)S1)C2(C)C (configuration not stated)	21*	i	7.0*	i	i
COc1ccc(NC(=O)C(=O)NNC(=O)COc2ccc(OC)cc2)cc1	i	i	7.8*	i	i
Cn1c(C(=O)N2CCCC(C(=O)NCc3cccs3)C2)cc2sccc21 (configuration not stated)	i	i	6.0*	i	i
CC(C)(C)OC(=O)NCCCCCNC(=O)c1[nH]cnc1C(=O)N[C@@H](Cc1ccccc1)C(=O)OCc1ccccc1	i	9*	-11	i	i
CC(Sc1nnnn1C1CCCC1)C(=O)Nc1cccc(S(=O)(=O)N2CCOCC2)c1 (configuration not stated)	.	.	.	.	i
O=C(N/N=C\c1c(O)ccc2ccccc12)c1ccc(S(=O)(=O)N2CCCCC2)cc1	i	6*	-15	i	i
COc1ccc(CC(=O)NCc2ccc(Cl)cc2)cc1S(=O)(=O)N1CCOCC1	.	.	.	.	i
CCC(=O)Nc1ccc(C(=O)COC(=O)c2nc3nccc(C)n3n2)cc1	.	.	.	.	i
CCOc1ccc(NC(=O)CN(C)C(=O)c2cc3c(s2)CCC(C)C3)cc1OCC (configuration not stated)	.	.	.	.	i
Cn1ccnc1-c1ccc(-c2nccn2C)cc1	i	i	-8	i	i
CC(=O)N(CCC(Cc1ccccc1)c1ccc2c(c1)OCO2)Cc1ccc(Cl)cc1 (configuration not stated)	i	11*	0	-7.3*	-8.9*
Cc1c(C#N)c2ccccc2n1C	i	i	-8	i	i
CCc1ccccc1N1CC(C(=O)Nc2nccs2)CC1=O (configuration not stated)	i	i	-4	i	i
CCOc1ccc(NC(=S)NC2CC3CCC(C2)N3Cc2ccco2)cc1 (configuration not stated)	i	i	-18	-7.2*	i
COc1ccc(OC)c(C(c2nnnn2Cc2ccccc2)N2CCN(C)CC2)c1 (configuration not stated)	i	i	-10	i	i
CCc1nnc(NS(=O)(=O)c2ccc(N=Cc3c(C)[nH]n(-c4ccc(Cl)cc4)c3=O)cc2)s1	i	i	-3	i	i
CCN1CCN(C(=O)C(C)Sc2nnc3nc(C)cc(C)n23)CC1 (configuration not stated)	.	.	.	.	i
CCOc1ccc2nc(N3C(=O)/C(=C/c4ccc(Cl)cc4)NC3=S)sc2c1	26*	i	-2	i	i
SMILES	KCNQ1 pot	KCNQ1 block	hERG rescue	KCNK9 inh	KCNK3 block
O=C(CN1CCCC1)Nc1ccccc1C(=O)c1ccccc1	i	i	-12	i	i
COc1ccc(NC(=O)CN(C)C(=O)c2cc(-c3ccc(Cl)cc3)nc3ccccc23)cc1	i	7*	-30	i	i
O=C(N/N=C/c1coc2ccccc2c1=O)c1ccncc1	i	i	-9	i	i
O=[N+]([O-])c1ccc(S(=O)(=O)N/N=C/c2ccsc2)cc1	i	i	-6	i	i
COc1ccc(S(=O)(=O)N2CCC(C(=O)NCCC(=O)Nc3nccs3)CC2)cc1	i	i	-3	i	i
Cc1nc2nc(C)c(NS(=O)(=O)c3ccc4c(c3)CCCC4)c(=O)n2[nH]1	i	i	-5	i	i
COCCCN(C(=O)CC1OC(=O)c2ccccc21)c1c(N)n(Cc2ccccc2)c(=O)[nH]c1=O (configuration not stated)	i	i	-7	i	i
CCCCOC(=S)NC(=O)c1sc2ccccc2c1Cl	53*	i	31*	i	i
CCN(CC)CCNC(=O)c1ccc(NC(=O)c2cn(-c3ccccc3)nc2-c2cccs2)cc1	i	7*	-28	i	i
COCCn1c(-c2ccc(Cl)cc2Cl)nc2c(c(=O)c3ccccc3n2C)c1=O	i	i	-8	i	i
O=C(CSc1ncccn1)NCc1cccc(Cl)c1	i	i	6.3*	i	i
O=C(Nc1nc(-c2ccc(Cl)cc2Cl)cs1)c1ccc(OCC2CCCO2)cc1 (configuration not stated)	i	6*	-12	i	i
O=C(NC1CC1)C1CCC(=O)N1C1CCCC1 (configuration not stated)	i	i	5.2*	i	i
O=C(NC(=S)N1CCCC(C(F)(F)F)C1)c1ccc(F)cc1 (configuration not stated)	13*	i	11*	i	i
N#C/C(=C(/O)c1ccc2c(c1)OCO2)c1nc2cc(C(F)(F)F)ccc2s1	i	11*	-8	i	i
O=[N+]([O-])c1ccccc1-c1ccc(C(=S)N2CCCC2)o1	i	i	1	i	i
Cc1ccc(CNC(=O)C2(NC(=O)Nc3ccc(C)cc3)CCCCC2)cc1	i	i	4.6*	i	i
COCCn1c(Cc2ccccc2)nnc1SCC(=O)NC1CCCCC1	i	i	-5	i	i
CC1CCC(C(C)C)C(OC(=O)C[n+]2cc(-c3ccc(Cl)cc3)n3c2CCCCC3)C1 (configuration not stated)	i	6*	-25	i	-9.8*

Screening data (PubChem)
